Data taken from ChEMBL document CHEMBL1144420 (J Med Chem, 2005).

Assays:
[1] = molecular target: T1, Sodium-dependent dopamine transporter (Rattus norvegicus, UniProt P23977); assay: Inhibition of [3H]dopamine uptake into rat striatal synaptosomes; assay type: functional, subcellular, Brain
Method in brief: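 [3H]Dopamine uptake run at 33 °C, in a buffer whose ion concentrations differ from those of the binding assays.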

[2] = molecular target: Sodium-dependent serotonin transporter (Rattus norvegicus, UniProt P31652); assay: Displacement of [3H]paroxetine from Serotonin transporter of rat caudate putamen; assay type: tissue-based
Sodium-dependent serotonin transporter, sequence (P31652 whole entry): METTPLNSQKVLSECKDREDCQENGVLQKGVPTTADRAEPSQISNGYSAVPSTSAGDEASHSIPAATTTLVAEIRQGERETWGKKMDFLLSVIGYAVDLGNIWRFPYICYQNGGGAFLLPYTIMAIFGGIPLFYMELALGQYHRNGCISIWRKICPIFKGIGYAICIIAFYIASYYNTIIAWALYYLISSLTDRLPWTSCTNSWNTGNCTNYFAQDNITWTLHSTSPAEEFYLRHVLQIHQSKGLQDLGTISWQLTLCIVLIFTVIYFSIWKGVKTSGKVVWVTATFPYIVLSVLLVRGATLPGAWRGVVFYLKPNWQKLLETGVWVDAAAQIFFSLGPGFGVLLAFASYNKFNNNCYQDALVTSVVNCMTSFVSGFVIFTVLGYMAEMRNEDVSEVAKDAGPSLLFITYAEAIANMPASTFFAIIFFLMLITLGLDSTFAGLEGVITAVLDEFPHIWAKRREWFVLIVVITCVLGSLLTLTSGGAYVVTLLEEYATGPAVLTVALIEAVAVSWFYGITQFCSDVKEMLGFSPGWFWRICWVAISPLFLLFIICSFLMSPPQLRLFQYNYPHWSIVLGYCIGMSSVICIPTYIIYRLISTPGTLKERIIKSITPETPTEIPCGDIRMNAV

[3] = molecular target: T1, Sodium-dependent dopamine transporter; assay: Displacement of [3H]WIN-35428 from Dopamine transporter of rat caudate putamen; assay type: tissue-based
Method in brief: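 Radioligand displacement binding to brain DAT, incubated at 0 °C.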

T1 sequence (P23977 whole entry): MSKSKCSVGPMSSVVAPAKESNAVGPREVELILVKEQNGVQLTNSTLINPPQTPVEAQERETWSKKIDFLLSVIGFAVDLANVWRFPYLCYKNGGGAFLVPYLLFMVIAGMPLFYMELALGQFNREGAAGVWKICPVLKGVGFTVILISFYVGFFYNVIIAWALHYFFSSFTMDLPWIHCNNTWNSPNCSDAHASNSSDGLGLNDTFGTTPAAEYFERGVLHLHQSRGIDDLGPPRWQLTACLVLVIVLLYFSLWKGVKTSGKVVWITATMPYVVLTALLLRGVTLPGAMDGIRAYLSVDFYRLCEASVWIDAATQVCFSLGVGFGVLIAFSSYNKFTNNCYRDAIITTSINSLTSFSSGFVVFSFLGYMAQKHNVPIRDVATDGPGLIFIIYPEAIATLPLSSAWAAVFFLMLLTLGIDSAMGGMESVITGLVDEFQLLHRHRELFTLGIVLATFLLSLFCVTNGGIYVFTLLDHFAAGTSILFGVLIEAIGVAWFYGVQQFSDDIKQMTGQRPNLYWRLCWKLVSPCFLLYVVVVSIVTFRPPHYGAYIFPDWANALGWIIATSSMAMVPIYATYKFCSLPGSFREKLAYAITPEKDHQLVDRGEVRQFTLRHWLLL

Row | Structure (SMILES) | IC50 [1] [nM] | IC50 [2] [nM] | IC50 [3] [nM]
1 | CN1C2CCCC1[C@H](OC(c1ccc(F)cc1)c1ccc(F)cc1)C2 (stereo partly specified) | 347 | > 100000 | 900
2 | CN1C2C[C@H](OC(c3ccccc3)c3ccccc3)CC1[C@@H](O)C2 (stereo partly specified) | 149 | > 100000 | 1300
3 | CN1C2CCCC1[C@@H](OC(c1ccc(F)cc1)c1ccc(F)cc1)C2 (stereo partly specified) | 199 | > 2000 | 1130
4 | CN1C2C[C@H](OC(c3ccccc3)c3ccc(Cl)cc3)CC1[C@@H](O)C2 (stereo partly specified) | 39.1 | > 100000 | 600
5 | COCO[C@H]1CC2C[C@H](OC(c3ccccc3)c3ccc(Cl)cc3)CC1N2C (stereo partly specified) | 194 | > 100000 | 400
6 | COCO[C@@H]1CC2C[C@H](OC(c3ccc(F)cc3)c3ccc(F)cc3)CC1N2C (stereo partly specified) | 491 | 3500 | 2500
7 | COCO[C@H]1CC2C[C@H](OC(c3ccccc3)c3ccccc3)CC1N2C (stereo partly specified) | 1080 | > 100000 | 4500
8 | CN1C2C[C@H](OC(c3ccc(F)cc3)c3ccc(F)cc3)CC1[C@H](O)C2 (stereo partly specified) | 162 | > 100000 | 140
9 | COCO[C@H]1CC2C[C@H](OC(c3ccc(F)cc3)c3ccc(F)cc3)CC1N2C (stereo partly specified) | 79.7 | > 100000 | 340
10 | CN1C2C[C@H](OC(c3ccc(F)cc3)c3ccc(F)cc3)CC1[C@@H](O)C2 (stereo partly specified) | 8.1 | 11000 | 12
11 | CO[C@@H]1CC2C[C@H](OC(c3ccc(F)cc3)c3ccc(F)cc3)CC1N2C (stereo partly specified) | 12.4 | 280 | 10
12 | CO[C@H]1CC2C[C@H](OC(c3ccccc3)c3ccccc3)CC1N2C (stereo partly specified) | 139 | > 100000 | 276
13 | CO[C@H]1CC2C[C@H](OC(c3ccc(F)cc3)c3ccc(F)cc3)CC1N2C (stereo partly specified) | 104 | > 100000 | 25
14 | CO[C@H]1CC2C[C@H](OC(c3ccccc3)c3ccc(Cl)cc3)CC1N2C (stereo partly specified) | 179 | > 100000 | 32
15 | CO[C@@H]1CC2CC(OC(c3ccccc3)c3ccc(Cl)cc3)CC1N2C (single isomer, unassigned) | 519 | > 100000 | 750
16 | CO[C@@H]1CC2CC(OC(c3ccccc3)c3ccccc3)CC1N2C (single isomer, unassigned) | 240 | > 100000 | 975
17 | CO[C@@H]1CC2CC(OC(c3ccc(F)cc3)c3ccc(F)cc3)CC1N2C (single isomer, unassigned) | 165 | > 10 | 95
